Published values of several laboratories.
Compare with care: the assays were run in different laboratories.
AURKB: Aurora kinase B (AURKB, Homo sapiens, UniProt Q96GD4)
PFF0160c: Dihydroorotate dehydrogenase (quinone), mitochondrial (PFF0160c, Plasmodium falciparum, UniProt Q08210)
PDE5A: cGMP-specific 3',5'-cyclic phosphodiesterase (PDE5A, Homo sapiens, UniProt O76074)
HDAC2: Histone deacetylase 2 (HDAC2, Homo sapiens, UniProt Q92769)
BMX: Cytoplasmic tyrosine-protein kinase BMX (BMX, Homo sapiens, UniProt P51813)
KDM1A: Lysine-specific histone demethylase 1A (KDM1A, Homo sapiens, UniProt O60341)
PPO3: PPO3 (Agaricus bisporus, UniProt C7FF04)
PARP1: Poly [ADP-ribose] polymerase 1 (PARP1, Homo sapiens, UniProt P09874)
MEP1A: Meprin A subunit alpha (MEP1A, Homo sapiens, UniProt Q16819)
ARAF: Serine/threonine-protein kinase A-Raf (ARAF, Homo sapiens, UniProt P10398)

CC(C)(C)n1nc(-c2cnc3cc(OC4CC4)ccc3c2)c(C(N)=O)c1N
IC50 (AURKB; cell-free assay, inhibitor): > 10000 nM

Cc1cc(Nc2ccc(Cl)cc2)n2nc(CN(C)C)nc2n1
IC50 (PFF0160c; enzyme activity, inhibitor): > 10000 nM

CC(C)(C)N1C(=O)[C@H]2Cc3c([nH]c4ccccc34)[C@@H](c3cccnc3)N2C1=O
IC50 (PDE5A; enzyme activity, inhibitor, FP): 410 nM

CCC(=O)CCCCC[C@@H]1NC(=O)[C@H](C)N(C)C(=O)C[C@H](CC(C)C)NC(=O)[C@H](Cc2c[nH]c3ccccc23)NC1=O
IC50 (HDAC2; enzyme activity, inhibitor): 40 nM

O=C1[C@@H]2Cc3c([nH]c4ccccc34)[C@@H](c3cccnc3)N2C(=O)N1c1ccc(Cl)cc1
IC50 (PDE5A; enzyme activity, inhibitor, FP): 1250 nM

CNCCOc1nc2nc(C)cc(Nc3ccc(Cl)cc3)n2n1
IC50 (PFF0160c; enzyme activity, inhibitor): > 10000 nM

COc1cc(C[C@H]2C(=O)OC[C@@H]2Cc2ccc(OC)c(OC)c2)ccc1O
IC50 (PDE5A; enzyme activity, inhibitor): > 20000 nM

CCCCc1ccc(-c2ccc(-c3cc(C(=O)O)c4cc(Cl)cc(Cl)c4n3)o2)cc1
IC50 (Eukaryotic initiation factor 4A-I (EIF4A1, Homo sapiens, UniProt P60842); ATPase activity, inhibitor, absorbance): 52100 nM

C=CC(=O)Nc1cc(Nc2nccc(Nc3cc(Cl)c(F)cc3C(C)(C)O)n2)c(OC)cc1N1CC[C@@H](N(C)C)C1
IC50 (BMX; enzyme activity, inhibitor; with preincubation): 2290 nM

Cc1cc(Nc2ccc(C(F)(F)F)cc2)n2nc(OCCN)nc2n1
IC50 (PFF0160c; enzyme activity, inhibitor): > 10000 nM

CCCON(Cc1ccc(C(=O)NO)cc1)C(=O)Nc1ccccc1
IC50 (HDAC2; enzyme activity, inhibitor, fluorescence): 1420 nM

CCCSc1nc(Sc2nncs2)c2nnn(CCO)c2n1
IC50 (KDM1A; enzyme activity, inhibitor, fluorescence): 1050 nM

COc1ccc([C@@H]2CN(C(=O)[C@@H](O)CO)C[C@@]2(C)[C@@H](C)O)cc1OC1CN(c2ccc(C)cn2)C1
IC50 (3',5'-cyclic-AMP phosphodiesterase 4A (PDE4A, Homo sapiens, UniProt P27815); enzyme activity, inhibitor): 0.09 nM

Nc1nc(N)c(N=Nc2ccc([N+](=O)[O-])cc2)c(Cl)n1
IC50 (PPO3; enzyme activity, inhibitor, absorbance): 37200 nM

COc1ccc(C2=NN(C3CCCCCC3)C(=O)[C@@H]3CC=CC[C@H]23)cc1-c1ccc(C(N)=O)cc1 (relative stereo)
IC50 (PDE5A; enzyme activity, inhibitor): > 10000 nM

O=C(O)CCCC(=O)N1CCN(C(=O)c2cc(Cc3n[nH]c(=O)c4ccccc34)ccc2F)CC1
IC50 (PARP1; enzyme activity, inhibitor): 6.7 nM

O=C(CCN(Cc1ccncc1)Cc1ccc2c(c1)OCO2)NO
IC50 (MEP1A; enzyme activity, inhibitor): 474 nM

C[S+]([O-])c1ccc(-c2nc(-c3ccncc3)c(-c3ccc(F)cc3)[nH]2)cc1 (stereo not drawn)
IC50 (ARAF; enzyme activity, inhibitor; lysate): > 10000 nM

Cc1ccc(C(C)C)cc1NC(=O)COC(=O)c1ccc(O)c(O)c1
IC50 (PPO3; enzyme activity, inhibitor): 11000 nM

O=C(Nc1ccn(Cc2ccc(O)cc2C(F)(F)F)n1)c1c(F)cccc1F
IC50 (Transient receptor potential cation channel subfamily A member 1 (TRPA1, Homo sapiens, UniProt O75762); ion current, inhibitor): > 10000 nM

CCOCc1nc(O)c(-c2nnc(Cc3ccc(Cl)cn3)o2)c(O)c1-c1c(OC)cccc1OC
IC50 (Adenosine receptor A2a (ADORA2A, Homo sapiens, UniProt P29274); ligand displacement, radioligand): > 30000 nM

O=C(c1ccc2ccncc2c1)N1CCC2CC1CN2C(=O)c1n[nH]c(=O)c2ccccc12 (stereo not drawn)
IC50 (PARP1; enzyme activity, inhibitor): 1420 nM

CNCCOc1nc2nc(C)cc(Nc3ccc(S(F)(F)(F)(F)F)cc3)n2n1
IC50 (PFF0160c; enzyme activity, inhibitor): > 10000 nM

Cc1cc(Nc2ccc3c(c2)CCCC3)n2ccnc2n1
IC50 (PFF0160c; enzyme activity, inhibitor): 100 nM

O=C(CCN(Cc1ccc2c(c1)OCO2)Cc1ccc(Cl)c(O)c1F)NO
IC50 (MEP1A; enzyme activity, inhibitor): 159 nM

CC(=O)N[C@@H](CC(=O)O)C(=O)N[C@@H](CCC(=O)O)C(=O)N[C@H](C(=O)N[C@H](C=O)CC(=O)O)C(C)C
IC50 (Caspase-6 (CASP6, Homo sapiens, UniProt P55212); enzyme activity, inhibitor): 23.2 nM

Cc1cc(Nc2ccc(S(F)(F)(F)(F)F)cc2)n2nc(CC(C)C)nc2n1
IC50 (PFF0160c; enzyme activity, inhibitor): > 10000 nM

CN1CCN(c2ccc(Nc3ncc4cc(C#N)c(=O)n(C5CCCC5)c4n3)cc2)CC1
IC50 (ARAF; enzyme activity, inhibitor): 566 nM

CCCSc1nc(Sc2nnnn2C)c2nnn(CCc3cccs3)c2n1
IC50 (KDM1A; enzyme activity, inhibitor, fluorescence): 339 nM

Nc1nc(N)c(N=Nc2ccccc2[N+](=O)[O-])c(Cl)n1
IC50 (PPO3; enzyme activity, inhibitor, absorbance): 24700 nM

Cc1cc(Nc2cccc(Cl)c2)n2[nH]c(=O)nc2n1
IC50 (PFF0160c; enzyme activity, inhibitor): > 10000 nM

Cc1cnc(Nc2ccc(N3CCN(C)CC3)cc2)nc1Nc1cccc(S(=O)(=O)NC(C)(C)C)c1
IC50 (AURKB; enzyme activity, inhibitor, mobility shift): 33 nM

Cc1ccc(C(C)C)cc1NC(=O)COC(=O)c1cccc(O)c1
IC50 (PPO3; enzyme activity, inhibitor): 11000 nM

COc1ccc([C@@H]2c3[nH]c4ccccc4c3C[C@H]3C(=O)N(C(C)(C)C)C(=O)N23)cc1OC
IC50 (PDE5A; enzyme activity, inhibitor, FP): 6210 nM

Cc1ccc(C(C)C)cc1NC(=O)COC(=O)/C=C/c1ccc(Cl)cc1
IC50 (PPO3; enzyme activity, inhibitor): 16700 nM

Cc1ccc(NC(=O)c2ccc(C)c(C(F)(F)F)c2)cc1C#Cc1nn(C2CCC(O)CC2)c2ncnc(N)c12 (stereo not drawn)
IC50 (BMX; enzyme activity, inhibitor, radiometric): 21 nM

CN1C(=O)c2c(nn(Cc3ccc(-c4cccc(F)n4)cc3)c2Nc2ccccc2)N2C1=N[C@@H]1CCC[C@@H]12
IC50 (PDE5A; enzyme activity, inhibitor): > 100 nM

CCN1C(=O)[C@@H]2Cc3c([nH]c4ccccc34)[C@@H](c3cccnc3)N2C1=O
IC50 (PDE5A; enzyme activity, inhibitor, FP): 150 nM

Cc1cc(Nc2ccc(S(F)(F)(F)(F)F)cc2)n2nc(OCCN(C)C)nc2n1
IC50 (PFF0160c; enzyme activity, inhibitor): > 10000 nM

CN(CCCCNC(=O)c1cc2ccccc2[nH]1)[C@@H]1Cc2cccc3[nH]c(=O)n(c23)C1
IC50 (5-hydroxytryptamine receptor 2A (HTR2A, Homo sapiens, UniProt P28223); ligand displacement, radioligand): 1940 nM

CCN1C(=O)[C@@H]2Cc3c([nH]c4ccccc34)[C@@H](c3ccc(OC)c(OC)c3)N2C1=O
IC50 (PDE5A; enzyme activity, inhibitor, FP): 13700 nM

Cc1cc(Nc2cccc(Cl)c2)n2nc(CN(C)C)nc2n1
IC50 (PFF0160c; enzyme activity, inhibitor): > 10000 nM
